Laboratory results from PMC9079887 (RSC Advances, 2018).

Key:
[1] = target: Cathepsin L (Homo sapiens, UniProt P07711); experiment: Cathepsin activity assay, z-Phe-Arg-AMC substrate, cathepsin L; type: biochemical; details: read-out: IC50 Cathepsin L, pH 5.5, tested under 10 μM
Procedure, shortened: (§1)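 Cathepsin activity was read fluorimetrically on a microplate reader with z-Phe-Arg-AMC as substrate. Activity data were fitted to a linearized curve, and IC50 was read from that curve.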

[2] = target: T1, Cathepsin K (Homo sapiens, UniProt P43235); experiment: Cathepsin activity assay, z-Phe-Arg-AMC substrate, cathepsin K; type: biochemical; details: read-out: IC50 Cathepsin K, pH 5.5, tested under 10 μM
T1 sequence (P43235 115-329): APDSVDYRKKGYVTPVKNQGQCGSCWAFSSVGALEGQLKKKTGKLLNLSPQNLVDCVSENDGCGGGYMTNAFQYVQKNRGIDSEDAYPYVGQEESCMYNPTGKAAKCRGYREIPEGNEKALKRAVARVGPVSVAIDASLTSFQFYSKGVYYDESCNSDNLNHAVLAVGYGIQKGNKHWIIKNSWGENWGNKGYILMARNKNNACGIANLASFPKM
Procedure, shortened: as §1

[3] = system: activated form of MMP-2; details: <50 μmol L^−1; cited from earlier work
[4] = system: pro-MMP-2; details: <50 μmol L^−1; cited from earlier work

Sequence of Cathepsin L (P07711 114-333, species assumed): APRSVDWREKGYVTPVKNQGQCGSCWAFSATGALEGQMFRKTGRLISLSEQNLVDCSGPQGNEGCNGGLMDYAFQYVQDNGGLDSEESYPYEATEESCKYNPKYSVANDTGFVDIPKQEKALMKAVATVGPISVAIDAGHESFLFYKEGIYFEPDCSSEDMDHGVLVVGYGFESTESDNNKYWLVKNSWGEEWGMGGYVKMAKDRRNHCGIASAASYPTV

| SMILES | IC50 [1] [µM] | IC50 [2] [µM] | effect on the activated form of MMP-2 [3] | effect on activity and expression of pro-MMP-2 [4] |
| --- | --- | --- | --- | --- |
| [Cl][Eu]([Cl])[Cl] [EuCl3·6H2O] | > 10 | > 10 |  |  |
| [Cl-].[Cl-].[Cl-].[Gd+3] [GdCl36H2O] | > 10 | > 10 |  |  |
| O.O.O.O.O.O.O.[Cl-].[Cl-].[Cl-].[La+3] [LaCl3·7H2O] |  |  | does not suppress the activated form of MMP-2 | inhibits the activity and expression of pro-MMP-2 |

Second part, led by results:

| IC50 [1] [µM] | IC50 [2] [µM] | SMILES | effect on the activated form of MMP-2 [3] | effect on activity and expression of pro-MMP-2 [4] |
| --- | --- | --- | --- | --- |
| > 10 | > 10 | [Cl-].[Cl-].[Cl-].[La+3] [LaCl3·7H2O] |  |  |
| > 10 | > 10 | [Cl-].[Cl-].[Cl-].[Tb+3] [TbCl3·6H2O] |  |  |
| > 10 | > 10 | [Cl][Yb]([Cl])[Cl] [YbCl3·6H2O] |  |  |
